# In ChEMBL document CHEMBL1212855, “1-Azaaurones derived from the naturally occurring aurones as potential antimalarial drugs” (Bioorg Med Chem, 2010):
# Legend:
# Plasmodium falciparum = assay: Antiplasmodial activity against Plasmodium falciparum FcB1/columbia infected in human erythrocytes; format: functional, organism-based
# How it was run: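 Blood stages cultured in human erythrocytes in RPMI 1640 with 5% human serum (Trager–Jensen, modified). Cultures were synchronized every 48 h by 5% D-sorbitol lysis. IC50 is the concentration giving 50% inhibition of parasite growth, with chloroquine as the control drug.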
# [1] = tested on: Plasmodium vinckei petteri; assay: Antimalarial activity against Plasmodium vinckei petteri infected in CD mice (Mus musculus) assessed as inhibition of parasitaemia at 1 mg/kg, intraperitoneal daily for 4 days measured on day 5; format: functional; conditions: ip
# How it was run: (§1)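 Four-day suppressive test: female CD mice (mean body weight 20 2 g) infected with 10⁶ P. vinckei petteri-infected red blood cells in RPMI on day 0. Groups of five treated intraperitoneally days 0–3 at 1, 10 or 20 mg/kg/day. Controls received RPMI alone or chloroquine (1 and 10 mg/kg). Giemsa-stained tail-blood smears, at least 5000 erythrocytes counted. Inhibition % = (control − treated parasitaemia)/control × 100.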
# [2] = tested on: Plasmodium vinckei petteri; assay: Antimalarial activity against Plasmodium vinckei petteri infected in CD mice (Mus musculus) assessed as inhibition of parasitaemia dosed daily for 4 days measured on day 5; format: functional; how it was run: as §1
# [3] = tested on: Plasmodium vinckei petteri; assay: Antimalarial activity against Plasmodium vinckei petteri infected in CD mice (Mus musculus) assessed as inhibition of parasitaemia at 10 mg/kg, intraperitoneal daily for 4 days measured on day 5; format: functional; conditions: ip; how it was run: as §1
# Mus musculus = assay: Toxicity against CD mouse at 20 mg/kg, ip qd for 4 days; format: organism-based; design: dose 20 mg/kg, route intraperitoneal; conditions: in vivo, 96 h
# [4] = tested on: Plasmodium vinckei petteri; assay: Antimalarial activity against Plasmodium vinckei petteri infected in CD mice (Mus musculus) assessed as inhibition of parasitaemia at 20 mg/kg, intraperitoneal daily for 4 days measured on day 5; format: functional; conditions: ip; how it was run: as §1
SMILES,IC50 (Plasmodium falciparum),also measured
CCCCc1ccc(/C=C2\Nc3cc(OC)cc(OC)c3C2=O)cc1,4.1 µM,–
COc1ccc(/C=C2\Nc3cc(OC)cc(OC)c3C2=O)c(OC)c1,5 µM,–
O=C1/C(=C/c2ccc(O)cc2)Oc2cc(O)ccc21,130 µM,–
CCc1ccccc1/C=C1\Oc2cc(OC)cc(OC)c2C1=O,21 µM,–
C#Cc1ccc(/C=C2\Nc3cc(OC)cc(OC)c3C2=O)cc1,13.4 µM,–
COc1cc2c(c(OC)c1)C(=O)/C(=C/c1cc(Cl)ccc1Cl)N2,8.4 µM,–
COc1cc(OC)c2c(c1)O/C(=C\c1ccc(-c3ccncc3)cc1)C2=O,85 µM,–
COc1cc(OC)c2c(c1)O/C(=C\c1ccc(F)cc1)C2=O,86.7 µM,–
COc1cc2c(c(OC)c1)C(=O)/C(=C/c1ccccc1Cl)N2,9.9 µM,–
CCN(CC)CCCC(C)Nc1ccnc2cc(Cl)ccc12 (stereo not drawn) [CHLOROQUINE],–,inhibition in vivo at 1 mg/kg [1]: 0%; ED50 [2]: 5000 µg/mL; inhibition in vivo at 10 mg/kg [3]: 100%
COc1cc2c(c(OC)c1)C(=O)/C(=C/c1ccc(N3CCOCC3)cc1)N2,8.9 µM,–
COc1cc2c(c(OC)c1)C(=O)/C(=C/c1cc(C)c(C)cc1C)N2,5.6 µM,–
COc1cc(OC)c2c(c1)O/C(=C\c1ccc(Br)cc1)C2=O,49.8 µM,–
COc1cc(OC)c2c(c1)O/C(=C\c1ccc(C(C)(C)C)cc1)C2=O,13.3 µM,–
COc1cc2c(c(OC)c1)C(=O)/C(=C/c1ccc(Br)cc1)N2,49.8 µM,–
COc1cc2c(c(OC)c1)C(=O)/C(=C/c1ccc(SC)cc1)N2,6.7 µM,–
Cc1ccc(/C=C2\Oc3cc(O)cc(O)c3C2=O)cc1,63.4 µM,–
COc1cc2c(c(OC)c1)C(=O)/C(=C/c1ccc(C)cc1C)N2,3.6 µM,–
"COc1ccc(/C=C2\Oc3cc(OC)cc(OC)c3C2=O)cc1 [4,4',6-TRIMETHOXY-AURONE]",11 µM,–
COc1cc(OC)c2c(c1)O/C(=C\c1ccccc1)C2=O,60.3 µM,–

# Second part, led by results:
IC50 (Plasmodium falciparum),SMILES,also measured
8.9 µM,COc1cc2c(c(OC)c1)C(=O)/C(=C/c1c(C)c(C)cc(C)c1C)N2,–
1.9 µM,COc1cc2c(c(OC)c1)C(=O)/C(=C/c1cc(OC)c(OC)c(OC)c1)N2,–
1.9 µM,COc1cc(OC)c(/C=C2\Nc3cc(OC)cc(OC)c3C2=O)c(OC)c1,–
3.7 µM,COc1cc2c(c(OC)c1)C(=O)/C(=C/c1ccc(N(C)C)cc1)N2,–
94.5 µM,O=C1/C(=C/c2ccccc2)Oc2cc(O)cc(O)c21,–
9.1 µM,COc1cc2c(c(OC)c1)C(=O)/C(=C/c1c(C)cccc1C)N2,–
1 µM,CCc1ccc(/C=C2\Nc3cc(OC)cc(OC)c3C2=O)cc1,inhibition in vivo at 1 mg/kg [1]: 3%; ED50 [2]: > 20 mg/kg; inhibition in vivo at 10 mg/kg [3]: 17%; Activity (Mus musculus): Non-toxic; inhibition in vivo at 20 mg/kg [4]: 0%
17 µM,COc1cc2c(c(OC)c1)C(=O)/C(=C/c1ccc(Cl)cc1)N2,–
4.4 µM,COc1cc2c(c(OC)c1)C(=O)/C(=C/c1ccc(C(C)C)cc1)N2,–
234 µM,COc1cc(OC)c2c(c1)O/C(=C\c1ccc(-c3ccccc3)cc1)C2=O,–
9 µM,COc1cc2c(c(OC)c1)C(=O)/C(=C/c1c(F)cccc1Cl)N2,–
28 µM,CCc1ccc(/C=C2\Oc3cc(O)ccc3C2=O)cc1,–
7.2 µM,COc1cc2c(c(OC)c1)C(=O)/C(=C/c1ccc(C(C)(C)C)cc1)N2,–
12.8 µM,CCc1ccccc1/C=C1\Nc2cc(OC)cc(OC)c2C1=O,–
11.8 µM,CCCCc1ccc(/C=C2\Oc3cc(OC)cc(OC)c3C2=O)cc1,–
114 µM,CCc1ccccc1/C=C1\Oc2cc(O)cc(O)c2C1=O,–
